# Experiments:
# rhCOX-2 = target: T1, rhCOX-2 (Homo sapiens, UniProt P35354); assay: COX-2 enzyme-based activity test; assay type: biochemical
# T1 sequence (P35354 18-604): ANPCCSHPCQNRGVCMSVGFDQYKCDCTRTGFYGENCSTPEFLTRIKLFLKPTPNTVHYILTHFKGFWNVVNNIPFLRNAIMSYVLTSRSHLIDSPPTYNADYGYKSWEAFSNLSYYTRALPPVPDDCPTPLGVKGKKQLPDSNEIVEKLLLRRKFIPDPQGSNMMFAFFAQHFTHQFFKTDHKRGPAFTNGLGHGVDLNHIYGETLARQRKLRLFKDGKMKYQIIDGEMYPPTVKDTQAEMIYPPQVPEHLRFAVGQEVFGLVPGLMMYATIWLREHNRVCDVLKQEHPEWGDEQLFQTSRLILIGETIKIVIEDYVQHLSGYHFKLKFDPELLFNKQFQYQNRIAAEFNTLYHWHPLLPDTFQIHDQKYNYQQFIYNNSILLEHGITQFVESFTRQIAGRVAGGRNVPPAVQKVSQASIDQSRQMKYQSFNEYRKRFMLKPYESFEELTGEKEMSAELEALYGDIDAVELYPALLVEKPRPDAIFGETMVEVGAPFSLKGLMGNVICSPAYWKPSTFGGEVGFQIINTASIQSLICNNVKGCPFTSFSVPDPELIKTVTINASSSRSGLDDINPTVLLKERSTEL
# HeLa cells = assay: cells; assay type: cell-based, human; details: for IC50: Homo sapiens, HeLa, 24 h, read-out: cell-based IC50 (HeLa, μM); for F, activity fold compared to hit compounds, F = IC50(Hit)/IC50(Lead): from HeLa IC50, hit = 6a, 7a or 8a of the same series; for activity improvement compared to gefitinib (fold): HeLa cells, IC50 versus commercial drug gefitinib
# HEK293 cells = assay: CCK8 proliferation inhibition assay, HEK293 normal cells; assay type: cell-based, human; details: for IC50: Homo sapiens, HEK293, read-out: cell-based IC50 (HEK293, μM); for SI = IC50(HEK293)/IC50(HeLa): fold selectivity for cancer cells (HeLa) over normal cells (HEK293)
# Method in brief: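 HEK293 and HeLa cells were seeded at 5000 cells/well and grown 24 h at 37 °C, 5% CO2. They were then exposed 24 h to test compound at 1.0–10.0 mg/L in serum-free medium, alongside untreated, DMSO-solvent and gefitinib controls. After a PBS wash and 3 h with CCK8, […]. IC50 came from inhibition relative to control. SI = IC50(HEK293)/IC50(HeLa).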
IC50 (rhCOX-2) [µM],IC50 (HeLa cells) [µM],"F, activity fold compared to hit compounds, F = IC50(Hit)/IC50(Lead) (HeLa cells)",Structure (SMILES),IC50 (HEK293 cells) [µM],SI = IC50(HEK293)/IC50(HeLa) (HEK293 cells),activity improvement compared to gefitinib (fold) (HeLa cells)
2.82,4.61,1.00,"CC(C)Cc1ccc(C(C)C(=O)NNC(=O)c2cc3ccccc3oc2=O)cc1 (centres unmarked) [7a, N′-(2-(4-Isobutylphenyl)propanoyl)-2-oxo-2H-chromene-3-carbohydrazide]",,,
,42.7,0.11,"Cc1ccc2oc(=O)c(C(=O)NNC(=O)C(C)c3ccc(CC(C)C)cc3)cc2c1 (centres unmarked) [7b, N′-(2-(4-Isobutylphenyl)propanoyl)-6-methyl-2-oxo-2H-chromene-3-carbohydrazide]",,,
,82.2,0.06,"CC(C)Cc1ccc(C(C)c2nnc(-c3cc4cc(Cl)ccc4oc3=O)o2)cc1 (centres unmarked) [8c, 6-Chloro-3-(5-(1-(4-isobutylphenyl)ethyl)-1,3,4-oxadiazol-2-yl)-2H-chromen-2-one]",,,
,> 200,,"CC(C)Cc1ccc(C(C)c2nnc(-c3cc4cc(Br)cc(Br)c4oc3=O)o2)cc1 (centres unmarked) [8e, 6,8-Dibromo-3-(5-(1-(4-isobutylphenyl)ethyl)-1,3,4-oxadiazol-2-yl)-2H-chromen-2-one]",,,
,> 200,,"CC(C)Cc1ccc(C(C)c2nnc(-c3cc4cc(Cl)cc(Cl)c4oc3=O)o2)cc1 (centres unmarked) [8d, 6,8-Dichloro-3-(5-(1-(4-isobutylphenyl)ethyl)-1,3,4-oxadiazol-2-yl)-2H-chromen-2-one]",,,
0.982,6.25,0.74,"CC(C)Cc1ccc(C(C)C(=O)NNC(=O)c2cc3cc([N+](=O)[O-])ccc3oc2=O)cc1 (centres unmarked) [7f, N′-(2-(4-Isobutylphenyl)propanoyl)-6-nitro-2-oxo-2H-chromene-3-carbohydrazide]",,,
,4.66,1.00,"CC(C)Cc1ccc(C(C)c2nnc(-c3cc4ccccc4oc3=O)o2)cc1 (centres unmarked) [8a, 3-(5-(1-(4-Isobutylphenyl)ethyl)-1,3,4-oxadiazol-2-yl)-2H-chromen-2-one]",,,
,42.3,0.11,"Cc1ccc2oc(=O)c(-c3nnc(C(C)c4ccc(CC(C)C)cc4)o3)cc2c1 (centres unmarked) [8f, 3-(5-(1-(4-Isobutylphenyl)ethyl)-1,3,4-oxadiazol-2-yl)-6-methyl-2H-chromen-2-one]",,,
0.294,3.68,1.25,"CC(C)Cc1ccc(C(C)C(=O)NNC(=O)c2cc3cc(F)ccc3oc2=O)cc1 (centres unmarked) [7e, 6-Fluoro-N′-(2-(4-isobutylphenyl)propanoyl)-2-oxo-2H-chromene-3-carbohydrazide]",,,
,0.783,5.89,"CC(C)Cc1ccc(C(C)C(=O)NNC(=O)c2cc3cc(Cl)cc(Cl)c3oc2=O)cc1 (centres unmarked) [7g, 6,8-Dichloro-N′-(2-(4-isobutylphenyl)propanoyl)-2-oxo-2H-chromene-3-carbohydrazide]",20,25.49,approximately 10 fold
,122,0.04,"CC(C)Cc1ccc(C(C)c2nnc(-c3cc4cc(F)ccc4oc3=O)o2)cc1 (centres unmarked) [8b, 6-Fluoro-3-(5-(1-(4-isobutylphenyl)ethyl)-1,3,4-oxadiazol-2-yl)-2H-chromen-2-one]",,,
,0.889,5.18,"CC(C)Cc1ccc(C(C)C(=O)NNC(=O)c2cc3cc(Br)cc(Br)c3oc2=O)cc1 (centres unmarked) [7h, 6,8-Dibromo-N′-(2-(4-isobutylphenyl)propanoyl)-2-oxo-2H-chromene-3-carbohydrazide]",,,
,137,0.03,"CC(C)Cc1ccc(C(C)C(=O)NNC(=O)c2cc3cc(Cl)ccc3oc2=O)cc1 (centres unmarked) [7d, 6-Chloro-N′-(2-(4-isobutylphenyl)propanoyl)-2-oxo-2H-chromene-3-carbohydrazide]",,,
,8.92,0.52,"CC(C)Cc1ccc(C(C)C(=O)NNC(=O)c2cc3ccc(O)cc3oc2=O)cc1 (centres unmarked) [7c, 7-Hydroxy-N′-(2-(4-isobutylphenyl)propanoyl)-2-oxo-2H-chromene-3-carbohydrazide]",,,

# Further lines, the molecule ahead of its results:
Structure (SMILES),IC50 (rhCOX-2) [µM],IC50 (HeLa cells) [µM],"F, activity fold compared to hit compounds, F = IC50(Hit)/IC50(Lead) (HeLa cells)",IC50 (HEK293 cells) [µM],SI = IC50(HEK293)/IC50(HeLa) (HEK293 cells),activity improvement compared to gefitinib (fold) (HeLa cells)
"CC(C)Cc1ccc(C(C)C(=O)O)cc1 (centres unmarked) [ibuprofen, reference compound]",,> 200,,,,
"C/C(=N\NC(=O)C(C)c1ccc(CC(C)C)cc1)c1cc2cc(F)ccc2oc1=O (centres unmarked) [6b, (E)-N′-(1-(6-Fluoro-2-oxo-2H-chromen-3-yl)ethylidene)-2-(4-isobutylphenyl)propanehydrazide]",,2.59,1.78,,,
"C/C(=N\NC(=O)C(C)c1ccc(CC(C)C)cc1)c1cc2ccccc2oc1=O (centres unmarked) [6a, (E)-2-(4-Isobutylphenyl)-N′-(1-(2-oxo-2H-chromen-3-yl)ethylidene)propanehydrazide]",,4.64,1.00,,,
"C/C(=N\NC(=O)C(C)c1ccc(CC(C)C)cc1)c1cc2cc(Br)cc(Br)c2oc1=O (centres unmarked) [6c, (E)-N′-(1-(6,8-Dibromo-2-oxo-2H-chromen-3-yl)ethylidene)-2-(4-isobutylphenyl)propanehydrazide]",2.67,0.606,7.61,32.2,53.18,approximately 10 fold
"C/C(=N\NC(=O)C(C)c1ccc(CC(C)C)cc1)c1cc2cc(Cl)cc(Cl)c2oc1=O (centres unmarked) [6f, (E)-N′-(1-(6,8-Dichloro-2-oxo-2H-chromen-3-yl)ethylidene)-2-(4-isobutylphenyl)propanehydrazide]",1.51,4.34,1.06,,,
"C/C(=N\NC(=O)C(C)c1ccc(CC(C)C)cc1)c1cc2cc(C)ccc2oc1=O (centres unmarked) [6e, (E)-2-(4-Isobutylphenyl)-N′-(1-(6-methyl-2-oxo-2H-chromen-3-yl)ethylidene)propanehydrazide]",,2.19,2.11,,,
"C/C(=N\NC(=O)C(C)c1ccc(CC(C)C)cc1)c1cc2ccc(O)cc2oc1=O (centres unmarked) [6d, (E)-N′-(1-(7-Hydroxy-2-oxo-2H-chromen-3-yl)ethylidene)-2-(4-isobutylphenyl)propanehydrazide]",1.04,6.65,0.69,,,
"C/C(=N\NC(=O)C(C)c1ccc(CC(C)C)cc1)c1cc2cc(Cl)ccc2oc1=O (centres unmarked) [6g, (E)-N′-(1-(6-Chloro-2-oxo-2H-chromen-3-yl)ethylidene)-2-(4-isobutylphenyl)propanehydrazide]",,2.56,1.80,,,

# Reference: paper PMC11447854 (ACS Omega, 2024)
